Data set [1] can be described thus: Drug level in phosphate buffer treated with (Z)-3,3-dimethyl-1-(5-(4-(methylamino)benzoyloxy)-2,4-dinitrophenoxy)triaz-1-ene 2-oxide at 1 uM at pH 7.4 at 37 degC after 1 to 30 mins by LC/MS-MS analysis. The note with it: pH 7.4, 1 µM. The data set is classed as physicochemical.
The target in data set [2] is T1, Glutathione S-transferase A1 (Homo sapiens, UniProt P08263).
T1 sequence (P08263 whole entry): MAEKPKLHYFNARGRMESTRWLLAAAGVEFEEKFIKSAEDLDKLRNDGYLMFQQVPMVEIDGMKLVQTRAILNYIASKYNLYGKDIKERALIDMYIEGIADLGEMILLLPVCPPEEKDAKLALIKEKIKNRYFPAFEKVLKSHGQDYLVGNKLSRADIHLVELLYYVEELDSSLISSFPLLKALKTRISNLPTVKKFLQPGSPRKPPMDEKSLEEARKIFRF
In words: Drug level in phosphate buffer assessed as GSTA1 (unknown origin)-mediated compound formation from nitric oxide release pathway treated with (Z)-3,3-dimethyl-1-(5-(4-(methylamino)benzoyloxy)-2,4-dinitrophenoxy)triaz-1-ene 2-oxide at 1 uM at pH 7.4 at 37 degC after 30 mins by LC-MS/MS analysis in presence of GSH. It is filed as ADME. The note with it: pH 7.4, 0.5 h. The gist of the method:
(§1)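 Products analysed by LC–MS. The ratio is the NO-release-pathway product over the NO-retained-pathway phenolic product.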

Data set [3] is described as follows: Drug level in phosphate buffer treated with (Z)-1-(2-cyano-5-(4-(methylamino)benzoyloxy)-4-nitrophenoxy)-3,3-dimethyltriaz-1-ene 2-oxide at 1 uM at pH 7.4 at 37 degC after 30 secs by LC-MS analysis in presence of GSH. The note with it: pH 7.4, 0.5 min. The data set is classed as physicochemical.
Data set [4] in a line: Drug level in phosphate buffer treated with (Z)-1-(4-cyano-5-(4-(methylamino)benzoyloxy)-2-nitrophenoxy)-3,3-dimethyltriaz-1-ene 2-oxide at 1 uM at pH 7.4 at 37 degC after 30 secs by LC-MS analysis in presence of GSH. The data set is classed as physicochemical. Conditions: pH 7.4, 0.5 min.
Data set [5] in a line: Drug level in phosphate buffer treated with (Z)-1-(4-cyano-5-(4-(methylamino)benzoyloxy)-2-nitrophenoxy)-3,3-dimethyltriaz-1-ene 2-oxide at 1 uM at pH 7.4 at 37 degC measured for 30 mins by LC-MS/MS analysis in presence of GSH. The note with it: pH 7.4, 0.5 h. It is filed as physicochemical.
Data set [6] addresses T1, Glutathione S-transferase A1. In words: Drug level in phosphate buffer assessed as GSTA1 (unknown origin)-mediated compound formation from nitric oxide retained pathway treated with (Z)-1-(4-cyano-5-(4-(methylamino)benzoyloxy)-2-nitrophenoxy)-3,3-dimethyltriaz-1-ene 2-oxide at 1 uM at pH 7.4 at 37 degC after 30 mins by LC-MS/MS analysis in presence of GSH. It is filed as ADME. The note with it: pH 7.4, 0.5 h. In short, it runs like this:
as §1

Data set [7] is described as follows: Drug level in phosphate buffer treated with (Z)-3,3-dimethyl-1-(5-(4-(methylamino)benzoyloxy)-2,4-dinitrophenoxy)triaz-1-ene 2-oxide at 1 uM at pH 7.4 at 37 degC by HPLC trapping method. The note with it: pH 7.4, 1 µM. It is filed as physicochemical.
Data set [8] can be described thus: Drug level in phosphate buffer treated with (Z)-3,3-dimethyl-1-(5-(4-(methylamino)benzoyloxy)-2,4-dinitrophenoxy)triaz-1-ene 2-oxide at 1 uM at pH 7.4 at 37 degC by HPLC trapping method in presence of GSH. Conditions: pH 7.4, 1 µM. It is filed as physicochemical.
The target of data set [9] is T1, Glutathione S-transferase A1. In words: Drug level in phosphate buffer assessed as GSTA1 (unknown origin)-mediated compound formation from nitric oxide retained pathway treated with (Z)-3,3-dimethyl-1-(5-(4-(methylamino)benzoyloxy)-2,4-dinitrophenoxy)triaz-1-ene 2-oxide at 1 uM at pH 7.4 at 37 degC after 30 mins by LC-MS/MS analysis in presence of GSH. It is filed as ADME. The note with it: pH 7.4, 0.5 h. In short, it runs like this: as §1

The nature of data set [10]: Half life of the compound in phosphate buffer at 1 uM at pH 7.4 at 25 degC by HPLC trapping method. It is filed as ADME. The gist of the method:
(§2)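 Hydrolysis of compound at 1 µM final in 0.1 M phosphate buffer, pH 7.4, with 0.1% DMSO, run separately at 25 °C and 37 °C. Decomposition followed by HPLC, with products confirmed by LC–MS/MS. First-order rate constants were derived by initial-rate analysis.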

Data set [11] in a line: Half life of the compound in phosphate buffer at 1 uM at pH 7.4 at 37 degC by HPLC trapping method. The data set is classed as ADME. The gist of the method: as §2
The nature of data set [12]: Stability of the compound in phosphate buffer assessed as first-order initial rate constant for hydrolysis at pH 7.4 at 25 degC by HPLC trapping method. It is filed as physicochemical.
A short description of data set [13]: Stability of the compound in phosphate buffer assessed as first-order initial rate constant for hydrolysis at pH 7.4 at 37 degC by HPLC trapping method. The data set is classed as physicochemical.
Data set [14] in a line: Stability of the compound in phosphate buffer assessed as pseudo-first order rate constant at pH 7.4 at 37 degC by HPLC trapping method in presence of GSH. The data set is classed as physicochemical.
For data set [15], the target named is T2, Glutathione S-transferase P (Homo sapiens, UniProt P09211). Put plainly: Prodrug conversion in phosphate buffer assessed as GSTP1 (unknown origin)-mediated nitric oxide release at 1 uM at pH 7.4 at 37 degC after 1 to 30 mins by LC/MS-MS analysis. It is filed as ADME. Conditions: pH 7.4, 1 µM. In short, it runs like this: (§3)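 Test compound at 1 µM reacted with 4 mM GSH containing 4 nM GSTP1 in 0.1 M phosphate, pH 7.4, at 37 °C. Products identified by LC–MS traces taken at 60 s and 30 min.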
T2 sequence (P09211 whole entry): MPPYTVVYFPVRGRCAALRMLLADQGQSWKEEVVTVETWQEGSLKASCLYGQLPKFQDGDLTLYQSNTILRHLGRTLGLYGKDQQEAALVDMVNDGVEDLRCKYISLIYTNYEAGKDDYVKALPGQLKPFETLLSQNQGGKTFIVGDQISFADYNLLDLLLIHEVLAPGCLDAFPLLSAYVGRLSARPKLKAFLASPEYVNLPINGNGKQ

Data set [16] deals with T1, Glutathione S-transferase A1. Put plainly: Drug metabolism in phosphate buffer assessed as ratio of GSTA1 (unknown origin)-mediated (S)-2-amino-5-((R)-1-(carboxymethylamino)-3-(5-hydroxy-2,4-dinitrophenylthio)-1-oxopropan-2-ylamino)-5-oxopentanoic acid formation from nitric oxide release pathway to GSTA1 (unknown origin)-mediated (Z)-1-(5-hydroxy-2,4-dinitrophenoxy)-3,3-dimethyltriaz-1-ene 2-oxide formation from nitric oxide retained pathway at 1 uM at pH 7.4 at 37 degC after 30 mins by LC-MS/MS analysis in presence of GSH. It is filed as ADME. The note with it: pH 7.4, 0.5 h. The gist of the method: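 GSTA1 (4 nM)-catalysed reaction of 1 µM compound with 4 mM GSH in 0.1 M phosphate buffer, pH 7.4, 37 °C. Products analysed by LC–MS. Value is the ratio of the NO-release-pathway product to the NO-retained-pathway phenol product.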

The target of data set [17] is T2, Glutathione S-transferase P. In words: Drug metabolism in phosphate buffer assessed as formation of GSTP1 (unknown origin)-mediated (Z)-1-(5-((R)-2-((S)-4-amino-4-carboxybutanamido)-3-(carboxymethylamino)-3-oxopropylthio)-2-cyano-4-nitrophenoxy)-3,3-dimethyltriaz-1-ene 2-oxide at 1 uM at pH 7.4 at 37 degC after 5 to 30 mins by LC-MS/MS analysis in presence of GSH. The note with it: pH 7.4, 1 µM. The data set is classed as ADME. In short, it runs like this: as §3

Data set [18] deals with T1, Glutathione S-transferase A1. Put plainly: Drug metabolism in phosphate buffer assessed as ratio of GSTA1 (unknown origin)-mediated (S)-2-amino-5-((R)-1-(carboxymethylamino)-3-(2-cyano-5-hydroxy-4-nitrophenylthio)-1-oxopropan-2-ylamino)-5-oxopentanoic acid formation from nitric oxide release pathway to GSTA1 (unknown origin)-mediated (Z)-1-(2-cyano-5-hydroxy-4-nitrophenoxy)-3,3-dimethyltriaz-1-ene 2-oxide formation from nitric oxide retained pathway at 1 uM at pH 7.4 at 37 degC after 30 mins by LC-MS/MS analysis in presence of GSH. It is filed as ADME. The note with it: pH 7.4, 0.5 h. The gist of the method:
as §1

For data set [19], the system named is HL-60. Put plainly: Cytotoxicity against human HL60 cells assessed as growth inhibition after 72 hrs by MTT assay. The data set is classed as functional, cell-based. The note with it: HL-60, 72 h. The gist of the method: (§4)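 HL-60 and U937 cells from ATCC, grown per supplier protocol, seeded and exposed to increasing concentrations for 72 h. Viability was read with a Promega assay run per the manufacturer's protocol. Six repeats per concentration, three independent experiments. IC50 derived by curve fitting.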

In data set [20] the test system is U-937. Put plainly: Cytotoxicity against human U937 cells assessed as growth inhibition after 72 hrs by MTT assay. Conditions: U-937, 72 h. The data set is classed as functional, cell-based. The gist of the method: as §4
Data set [21] deals with HL-60. In words: Induction of apoptosis in human HL60 cells assessed as activation of caspase 8 at >10 uM after 24 hrs by Western blot analysis. The data set is classed as functional, cell-based.
For data set [22], the system named is HL-60. In words: Induction of apoptosis in human HL60 cells assessed as activation of caspase 7 at >10 uM after 24 hrs by Western blot analysis. The data set is classed as functional, cell-based.
The subject of data set [23] is HL-60. In words: Induction of apoptosis in human HL60 cells assessed as cleavage of PARP at >10 uM after 24 hrs by Western blot analysis. It is filed as functional, cell-based.
Data set [24] concerns HL-60. In words: Induction of SAPK/JNK phosphorylation in human HL-60 cells at 5 to 20 uM after 24 hrs by Western blot analysis.

Experimental findings from ChEMBL document CHEMBL3593239, “PABA/NO lead optimization: Improved targeting of cytotoxicity to glutathione S-transferase P1-overexpressing cancer cells” (Bioorg Med Chem, 2015) are described below.

The structures appear in SMILES notation. The source made the active and inactive calls. The rule behind the calls is not given here.

Turning to `N[C@@H](CCC(=O)N[C@@H](CSc1cc(O)c([N+](=O)[O-])cc1[N+](=O)[O-])C(=O)NCC(=O)O)C(=O)O`, the Drug metabolism entry in data set [1] and in data set [2] was “metabolite_detected” in each case.
Take `CNc1ccc(C(=O)SC[C@H](NC(=O)CC[C@H](N)C(=O)O)C(=O)NCC(=O)O)cc1`: the Drug metabolism result in [3], in data set [4], in [1] and in data set [5] was “metabolite_detected” throughout.
`CN(C)/[N+]([O-])=N/Oc1cc(O)c(C#N)cc1[N+](=O)[O-]`: the Drug metabolism entry in data set [4] and in data set [6] was “metabolite_detected” in each case.
For `CN(C)/[N+]([O-])=N\Oc1cc(O)c([N+](=O)[O-])cc1[N+](=O)[O-]`, the Drug metabolism entry in [7], in data set [8], in [1] and in data set [9] was “metabolite_detected” throughout.
With `CNc1ccc(C(=O)Oc2cc(O/N=[N+](\[O-])N(C)C)c([N+](=O)[O-])cc2[N+](=O)[O-])cc1`, the half-life at 1 µM in [10] is 2 h; in data set [11] it was 0.333 h. The K in [12] turned out to be 9.6 ×10⁻⁵ /s; in data set [13], 5.7 ×10⁻⁴ /s; in data set [14], 11.8 ×10⁻³ /s. The Drug metabolism entry in [15] was “metabolite_detected”. Also, the Ratio in [16] was 3.
As to `CNc1ccc(C(=O)Oc2cc(O/N=[N+](\[O-])N(C)C)c(C#N)cc2[N+](=O)[O-])cc1`, the K in [12] is given as 3.3 ×10⁻⁵ /s; in data set [13] it was 2.1 ×10⁻⁴ /s; in data set [14], 2.1 ×10⁻³ /s. Also, the Drug metabolism result in data set [15] and in [17] was “metabolite_detected” throughout. Besides, the Ratio in [18] turned out to be 1. For the same compound, the figures for the IC50 in data set [19] and in data set [20] were 20 µM and 15 µM, respectively. The outcome in data set [21], in [22], in data set [23] and in [24] was Active.
Regarding `CNc1ccc(C(=O)Oc2cc(SC[C@H](NC(=O)CC[C@H](N)C(=O)O)C(=O)NCC(=O)O)c([N+](=O)[O-])cc2[N+](=O)[O-])cc1`, the Drug metabolism result in [8] and in data set [1] was “metabolite_detected” in each case.
